A value given as a limit tells only on which side of the number the result lay.

For test [1], the system named is KB. Briefly: Cytotoxicity against KB cell line. Type of test: functional. The conditions noted are these: Homo sapiens, read-out: TD50 (the source's name).
For test [2], the system named is Trypanosoma brucei rhodesiense. Kind of test: Antitrypanosomal activity against Trypanosoma brucei rhodesiense trypomastigotes. Type of test: functional. The following applies: read-out: ED50 (the source's name). Put shortly: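 Bloodstream-form STIB900 trypomastigotes grown in HMI-18 + 15% HIFCS at 37 °C, 5% CO2. Seeded at 2 × 10^5/mL onto drug dilutions (top 30 µg/mL) for 72 h. Alamar Blue read 5-6 h later by fluorescence (ex/em 530/585 nm). ED50 by curve fitting.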

For test [3], the system named is Leishmania donovani. Briefly: Antileishmanial activity against Leishmania donovani amastigotes in CD1 mouse macrophage. Type of test: functional, organism-based. The following applies: read-out: ED50 (the source's name). Put shortly: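 Peritoneal macrophages from starch-induced CD1 mice, kept 24 h in RPMI1640 + 10% HIFCS at 37 °C, 5% CO2. Infected with L. donovani MHOM/ET/67/L82 amastigotes from hamster spleen at 5 parasites:1 macrophage. After 24 h, drug exposure for 5 days, overlay replaced day 3. Top concentration 30 µg/mL, quadruplicate. Slides methanol-fixed, Giemsa-stained, counted microscopically. ED50 by curve fitting.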

Test [4] deals with Plasmodium falciparum. Briefly: Antimalarial activity against Plasmodium falciparum K1. Type of test: functional, organism-based. The following applies: read-out: ED50 (the source's name).
Test [5] deals with Trypanosoma cruzi. Kind of test: Antitrypanosomal activity against Trypanosoma cruzi trypomastigotes in CD1 mouse macrophage. In kind it is functional. The conditions noted are these: read-out: ED50 (the source's name). An outline of the steps: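 Starch-induced CD1 peritoneal macrophages plated at 4 × 10^5/mL, infected after 24 h with T. cruzi Tulahuan LAC-Z trypomastigotes. 24 h later, drug exposure for 3 days. ED50 by curve fitting.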

Test [6] concerns Plasmodium falciparum. Kind of test: Antimalarial activity against Plasmodium falciparum 3D7. In kind it is functional, organism-based. Put shortly: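 Synchronized ring-stage 3D7 culture at 1% parasitemia in RPMI 1640, 5% hematocrit, 37 °C, 5% CO2. Top final drug concentration 30 µg/mL. After 24 h, (3H)-hypoxanthine added (0.2 µCi/well), then 48 h further incubation. Plates freeze/thawed and harvested, and hypoxanthine uptake counted. ED50 by curve fitting.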

Setting [7] is: read-out: ED50 (the source's name).

Consider `COC(=O)CCCNC(=O)[C@@H](C)[C@H]1CC[C@H]2C3CC=C4C[C@@H](OC(C)=O)CC[C@]4(C)[C@H]3CC[C@]12C` (stereo partly drawn), for which, in test [1], the CC50 was more than 615 µM. In addition, the EC50 in test [2] was 9.15 µM; in test [3], more than 62 µM; in test [4], 11.6 µM; in test [5], 4.7 µM; in test [6] (setting [7]), 16.2 µM.
Turning to `C[C@H](CNCC[C@H](NC(=O)OC(C)(C)C)C(=O)O)[C@H]1CC[C@H]2C3CC=C4C[C@@H](O)CC[C@]4(C)[C@H]3CC[C@]12C` (stereo partly drawn), the CC50 in test [1] was more than 563 µM. Moreover, the EC50 in test [2] is more than 56 µM; in test [4] it was 38.1 µM; in test [5], less than 2.08 µM; in test [6] (setting [7]), 36.6 µM.
On to `COc1cc([C@@H]2c3cc4c(cc3[C@H](O)[C@H]3COC(=O)[C@H]23)OCO4)cc(OC)c1OC` [PODOFILOX], for which the CC50 in test [1] was determined as 0.001 µM. The EC50 in test [4] stood at 0.1 µM.
In the case of `CC(=O)O[C@H]1CC[C@@]2(C)C(=CCC3[C@@H]4CC[C@H]([C@H](C)CNCCCC[C@H](NC(=O)OCc5ccccc5)C(=O)OCc5ccccc5)[C@@]4(C)CC[C@@H]32)C1` (stereo partly drawn), in test [1], the CC50 was 29.8 µM. In addition, the EC50 in test [2] was found to be 0.619 µM; in test [4], 0.069 µM; in test [5], 1.71 µM; in test [6] (setting [7]), 0.839 µM.
For `C[C@H](C(=O)NCCCCCCC(=O)O)[C@H]1CC[C@H]2C3CC=C4C[C@@H](O)CC[C@]4(C)[C@H]3CC[C@]12C` (stereo partly drawn), in test [1], the CC50 came to 252 µM. In addition, the EC50 in test [2] is 2.32 µM; in test [3], more than 63 µM; in test [5] it was 34.5 µM; in test [6] (setting [7]) it was more than 63 µM.
For `CC(=O)O[C@H]1CC[C@@]2(C)C(=CCC3[C@@H]4CC[C@H]([C@H](C)C(=O)NCCC[C@H](NC(=O)OCc5ccccc5)C(=O)O)[C@@]4(C)CC[C@@H]32)C1` (stereo partly drawn), in test [1], the CC50 came out at 147 µM. Moreover, the EC50 in test [2] was 1.7 µM; in test [3], more than 47 µM; in test [5] it was more than 47 µM; in test [6] (setting [7]) it was more than 47 µM.
Consider `CC(=O)O[C@H]1CC[C@@]2(C)C(=CCC3[C@@H]4CC[C@H]([C@H](C)CNCCCC(=O)O)[C@@]4(C)CC[C@@H]32)C1` (stereo partly drawn), for which, in test [1], the CC50 was determined as 505 µM. In addition, the EC50 was 54.6 µM in test [2], more than 65 µM in test [3], 12.6 µM in test [5] and more than 65 µM in test [6] (setting [7]).
As to `COC(=O)CCCNC[C@@H](C)[C@H]1CC[C@H]2C3CC=C4C[C@@H](OC(C)=O)CC[C@]4(C)[C@H]3CC[C@]12C` (stereo partly drawn), in test [1], the CC50 is 19.2 µM. Besides, the EC50 in test [2] came out at 0.012 µM; in test [3], 3.19 µM; in test [5], 24.7 µM; in test [6] (setting [7]), 15.4 µM.
The corresponding values for `COC(=O)CCCCCNC[C@@H](C)[C@H]1CC[C@H]2C3CC=C4C[C@@H](OC(C)=O)CC[C@]4(C)[C@H]3CC[C@]12C` (stereo partly drawn) are 15.6 µM, 0.033 µM, 21.9 µM, 20.5 µM and 7.37 µM.
For `CC(=O)O[C@H]1CC[C@@]2(C)C(=CCC3[C@@H]4CC[C@H]([C@H](C)CNCCCCCC(=O)O)[C@@]4(C)CC[C@@H]32)C1` (stereo partly drawn), in that order: 433 µM, 55.2 µM, more than 62 µM, more than 62 µM and more than 62 µM.
On to `C[C@H](C(=O)NCCCCCC(=O)O)[C@H]1CC[C@H]2C3CC=C4C[C@@H](O)CC[C@]4(C)[C@H]3CC[C@]12C` (stereo partly drawn), for which, in test [1], the CC50 amounted to 303 µM. In addition, the EC50 in test [2] is 10.4 µM; in test [3], more than 65 µM; in test [5], 11.4 µM; in test [6] (setting [7]), more than 65 µM.
`CC(=O)O[C@H]1CC[C@@]2(C)C(=CCC3[C@@H]4CC[C@H]([C@H](C)C(=O)NCCCC[C@H](NC(=O)OCc5ccccc5)C(=O)OCc5ccccc5)[C@@]4(C)CC[C@@H]32)C1` (stereo partly drawn): the CC50 in test [1] is more than 400 µM. Also, the EC50 was 0.01 µM in test [2], more than 40 µM in test [3], more than 24 µM in test [5] and 3.4 µM in test [6] (setting [7]).
For `COC(=O)[C@H](CCCCNC[C@@H](C)[C@H]1CC[C@H]2C3CC=C4C[C@@H](OC(C)=O)CC[C@]4(C)[C@H]3CC[C@]12C)NC(=O)OCc1ccccc1` (stereo partly drawn), the CC50 in test [1] came to 5.35 µM. The EC50 in test [2] was 0.753 µM; in test [4], 0.215 µM; in test [5], less than 1.71 µM; in test [6] (setting [7]) it was 0.799 µM.
As for `COC(=O)CCCCCNC[C@@H](C)[C@H]1CC[C@H]2C3CC=C4C[C@@H](O)CC[C@]4(C)[C@H]3CC[C@]12C` (stereo partly drawn), the CC50 in test [1] turned out to be 6.09 µM. Further, the EC50 in test [2] is 2.15 µM; in test [4] it was 0.5 µM; in test [5], less than 2.41 µM; in test [6] (setting [7]), 1.31 µM.
As for `COC(=O)CCCCCCCNC[C@@H](C)[C@H]1CC[C@H]2C3CC=C4C[C@@H](O)CC[C@]4(C)[C@H]3CC[C@]12C` (stereo partly drawn), the CC50 in test [1] turned out to be 6.17 µM. Moreover, the EC50 in test [2] turned out to be 0.308 µM; in test [4] it was 0.062 µM; in test [5] it was 2.64 µM; in test [6] (setting [7]) it was 0.349 µM.
Turning to `COC(=O)CCCCNC[C@@H](C)[C@H]1CC[C@H]2C3CC=C4C[C@@H](OC(C)=O)CC[C@]4(C)[C@H]3CC[C@]12C` (stereo partly drawn), in test [1], the CC50 was determined as 26.1 µM. Besides, the EC50 in test [2] is 0.032 µM; in test [3] it was more than 62 µM; in test [5] it was 11.7 µM; in test [6] (setting [7]), 8.65 µM.
For `COC(=O)CNC[C@@H](C)[C@H]1CC[C@H]2C3CC=C4C[C@@H](O)CC[C@]4(C)[C@H]3CC[C@]12C` (stereo partly drawn), the CC50 in test [1] was found to be 45 µM. Moreover, the EC50 was 4.91 µM in test [2], 22.2 µM in test [4], less than 2.75 µM in test [5] and 40.6 µM in test [6] (setting [7]).
Turning to `C[C@H](CNCCCCCC(=O)O)[C@H]1CC[C@H]2C3CC=C4C[C@@H](O)CC[C@]4(C)[C@H]3CC[C@]12C` (stereo partly drawn), the CC50 in test [1] is more than 673 µM. Moreover, the EC50 in test [2] was more than 67 µM; in test [3], 54.5 µM; in test [5] it was 56.3 µM; in test [6] (setting [7]), more than 67 µM.
Regarding `C[C@H](CNCCCC[C@H](NC(=O)OCc1ccccc1)C(=O)O)[C@H]1CC[C@H]2C3CC=C4C[C@@H](O)CC[C@]4(C)[C@H]3CC[C@]12C` (stereo partly drawn), in test [1], the CC50 was more than 504 µM. The EC50 in test [2] was more than 50 µM; in test [4], 6.29 µM; in test [5] it was 9.52 µM; in test [6] (setting [7]) it was 16.7 µM.
In the case of `C[C@H](C(=O)NCCCC(=O)O)[C@H]1CC[C@H]2C3CC=C4C[C@@H](O)CC[C@]4(C)[C@H]3CC[C@]12C` (stereo partly drawn), the CC50 in test [1] was determined as 616 µM. For the same compound, the EC50 in test [2] was found to be 49.8 µM; in test [3] it was 29.2 µM; in test [5], 39.8 µM; in test [6] (read-out: EC50), 45.6 µM.
As for `COC(=O)CCCNC[C@@H](C)[C@H]1CC[C@H]2C3CC=C4C[C@@H](O)CC[C@]4(C)[C@H]3CC[C@]12C` (stereo partly drawn), in test [1], the CC50 worked out at 1.55 µM. In addition, the EC50 in test [2] is 5.05 µM; in test [4] it was 1.95 µM; in test [5], less than 2.57 µM; in test [6] (setting [7]) it was 7.53 µM.

For the origin of these results see ChEMBL document CHEMBL1137377, “Evaluation of azasterols as anti-parasitics” (J Med Chem, 2006).
